Reference: ChEMBL document CHEMBL3244040, “Synthesis and topical antiinflammatory properties of 17,21-bis(acetyloxy)-6beta,9-difluoro-11beta-hydroxypregna-1,4-diene-3,20-dione and related 2-halogenated compounds” (J Med Chem, 1977)
The source made the active and inactive calls. The rule behind the calls is not given here.

Experiments:
Rattus norvegicus [1] = assay: Antiinflammatory activity in rat assessed as inhibition of cotton pellet-induced granuloma weight administered topically measured per pellet; format: functional
How it was run: (§1)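 Cotton-pellet granuloma test in rats; compounds suspended in 0.5% aqueous carboxymethylcellulose applied directly to the pellets, doses up to 40 µg/pellet; at least eight rats per dose. Granuloma and thymus weights converted to mg/100 g body weight. ED30 (30% inhibition) derived from log dose–response least-squares lines with 95% confidence limits, or approximated from eye-fit linear plots.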

Rattus norvegicus [2] = assay: Thymolytic activity in rat assessed as inhibition of thymus weight administered topically measured per pellet; format: organism-based; details: in vivo, topical_or_ocular; how it was run: as §1
Rattus norvegicus [3] = assay: Thymolytic activity in po dosed rat assessed as inhibition of thymus weight administered bid for 7 days; format: organism-based; details: in vivo, 168 h
How it was run: (§2)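 Rat cotton-pellet granuloma test; compounds suspended in 0.5% carboxymethylcellulose in water given orally daily for seven consecutive days, doses up to 12.5 mg/kg die; at least eight rats per dose. Granuloma and thymus weights expressed as mg/100 g body weight. ED30 (30% inhibition) from log dose–response least-squares regression with 95% confidence limits, or extrapolated from eye-fit plots.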

Rattus norvegicus [4] = assay: Antiinflammatory activity in po dosed rat assessed as inhibition of cotton pellet-induced granuloma weight administered bid for 7 days; format: functional, organism-based; how it was run: as §2
Rattus norvegicus [5] = assay: Mineralocorticoid activity in rat assessed as sodium retention up to 1 mg/kg, sc; format: ADME, organism-based; set-up: dose 1 mg/kg, route subcutaneous; details: in vivo

SMILES	ED30 (Rattus norvegicus [1]) [µg]	ED30 (Rattus norvegicus [2]) [µg]	Activity (Rattus norvegicus [3])	Activity (Rattus norvegicus [4])	Activity (Rattus norvegicus [5])
CC(=O)OCC(=O)[C@@]1(O)CC[C@H]2[C@@H]3C[C@@H](F)C4=CC(=O)C=C[C@]4(C)[C@@]3(F)[C@@H](O)C[C@@]21C	>40	> 40			
CC(=O)OCC(=O)[C@@]1(OC(C)=O)CC[C@H]2[C@@H]3C[C@H](F)C4=CC(=O)C(Cl)=C[C@]4(C)[C@@]3(F)[C@@H](O)C[C@@]21C	>40	40	Non-toxic	inactive	
CC(=O)OCC(=O)[C@@]1(O)CC[C@H]2[C@@H]3C[C@@H](F)C4=CC(=O)C(Cl)=C[C@]4(C)[C@@]3(F)[C@@H](O)C[C@@]21C	9	> 40			
C[C@]12C=CC(=O)C=C1[C@H](F)C[C@H]1[C@@H]3CC[C@](O)(C(=O)CO)[C@@]3(C)C[C@H](O)[C@@]12F	>40	> 40			
CC(=O)OCC(=O)[C@@]1(OC(C)=O)CC[C@H]2[C@@H]3C[C@@H](F)C4=CC(=O)C=C[C@]4(C)[C@@]3(F)[C@@H](O)C[C@@]21C	40	> 40	Non-toxic		
CC(=O)OCC(=O)[C@@]1(O)CC[C@H]2[C@@H]3C[C@H](F)C4=CC(=O)C=C[C@]4(C)[C@@]3(F)[C@@H](O)C[C@@]21C	40	20			
CC1(C)O[C@@H]2C[C@H]3[C@@H]4C[C@H](F)C5=CC(=O)C=C[C@]5(C)[C@@]4(F)[C@@H](O)C[C@]3(C)[C@]2(C(=O)CO)O1 [FLUOCINOLONE ACETONIDE]	1.02	5			
CC(=O)OCC(=O)[C@@]1(OC(C)=O)CC[C@H]2[C@@H]3C[C@H](F)C4=CC(=O)C=C[C@]4(C)[C@@]3(F)[C@@H](O)C[C@@]21C	0.1	5	Non-toxic	inactive	
CC(=O)OCC(=O)[C@@]1(O)CC[C@H]2[C@@H]3C[C@@H](F)C4=CC(=O)C(Br)=C[C@]4(C)[C@@]3(F)[C@@H](O)C[C@@]21C	40	> 40			
CC(=O)OCC(=O)[C@@]1(OC(C)=O)CC[C@H]2[C@@H]3C[C@@H](F)C4=CC(=O)C(Cl)=C[C@]4(C)[C@@]3(F)[C@@H](O)C[C@@]21C	0.45	> 40	Non-toxic	inactive	
C[C@]12C=C(Cl)C(=O)C=C1[C@H](F)C[C@H]1[C@@H]3CC[C@](O)(C(=O)CO)[C@@]3(C)C[C@H](O)[C@@]12F	>40	> 40			
C[C@]12C=CC(=O)C=C1[C@@H](F)C[C@H]1[C@@H]3CC[C@](O)(C(=O)CO)[C@@]3(C)C[C@H](O)[C@@]12F	40	20			
CC(=O)OCC(=O)[C@@]1(OC(C)=O)CC[C@H]2[C@@H]3C[C@@H](F)C4=CC(=O)C(Br)=C[C@]4(C)[C@@]3(F)[C@@H](O)C[C@@]21C [HALOPREDONE ACETATE]	0.01	> 1000	Non-toxic	inactive	Non-toxic
C[C@]12C=C(Br)C(=O)C=C1[C@H](F)C[C@H]1[C@@H]3CC[C@](O)(C(=O)CO)[C@@]3(C)C[C@H](O)[C@@]12F	>40	> 40			
CC(=O)OCC(=O)[C@@]1(OC(C)=O)CC[C@H]2[C@@H]3C[C@H](F)C4=CC(=O)C(Br)=C[C@]4(C)[C@@]3(F)[C@@H](O)C[C@@]21C	>40	> 40	Non-toxic	inactive	
